Assay results taken from publication PMC8301548 (Clinical and Translational Science, 2021).
≈ marks a conversion by molar mass, not a printed value. Like-named read-outs stand apart in the source and are kept apart here.

Columns and labels:
BCRP = conditions: cited from earlier work
[1] = Population PK model of oxypurinol; format: in vivo, human; conditions: for Kfm (formation rate constant): final PK model
[2] = format: in vivo; conditions: human, serum, po, 300 mg, 300 mg single oral dose of allopurinol; for AUC(0-t) / Cmax / Vd/F: mean ± SE; for Tmax: median (range); for Vd/F: V/F (apparent volume of distribution)
serum uric acid (SUA) [3] = format: in vivo, human
serum uric acid (SUA) [4] = conditions: cited from earlier work
[5] = Tolerability in the clinical study; format: in vivo, human; conditions: 19 healthy volunteers who completed the study; 300 mg oral allopurinol
How it was run: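 Healthy adults aged 18–50 were screened by medical-history questionnaire. Exclusions were HLA‑B*58:01 carriers, interacting medications, liver enzymes or creatinine >1.5× normal range, and abnormal platelet or white-cell counts. […] In one protocol they continued 300 mg once daily, with a final dose on day 6. In the other they received a single dose only.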

Row | Structure (SMILES) | BCRP substrate (BCRP) | Cmax ([2]; genotype (0) CC, n=9) | Cmax ([2]; genotype (1) CA, n=7) | Cmax ([2]; genotype (2) AA, n=3) | Tmax ([2]; genotype (0) CC) | Tmax ([2]; genotype (1) CA) | Tmax ([2]; genotype (2) AA) | Vd/F ([2]; genotype (0) CC) | Vd/F ([2]; genotype (1) CA) | Vd/F ([2]; genotype (2) AA) | also measured
1 | O=c1[nH]c(=O)c2c[nH]nc2[nH]1 [Oxypurinol, oxypurinol] | substrates of BCRP | 5930 ± 409 ng/mL | 6440 ± 592 ng/mL | 6380 ± 1350 ng/mL | 4 h | 4 h | 6 h | 49.9 ± 4.53 L | 61.9 ± 9.58 L | 56.6 ± 11.6 L | θgender(female), covariate effect on V/Fm ([1]; V/Fm=θV/Fm×(1+θgender), estimate (%RSE) [95% CI]): θgender(female) = −0.248 (35.7) [−0.395, −0.067]; Kfm (formation rate constant) ([1]; BSV in parentheses in the text): 0.771 h⁻¹; Kfm (formation rate constant) ([1]; estimate (%RSE) [95% CI]): 0.771 (17.8) [0.535, 1.06] 1/h; lower V/Fm in women compared with men ([1]; final PK/PD model, gender covariate): 24.8%; Vd/F ([1]; male, human, plasma, oral, 300 mg): 57 L; AUC(0-t) ([2]; AUC0–24, genotype (0) CC): 93900 ± 8070 ng·h/mL; AUC(0-t) ([2]; AUC0–24, genotype (1) CA): 93400 ± 9990 ng·h/mL; AUC(0-t) ([2]; AUC0–24, genotype (2) AA): 105000 ± 20600 ng·h/mL; EC50 (serum uric acid (SUA) [3]; Homo sapiens, read-out: C50 (concentration needed to achieve 50% effect)): 2.59 µg/mL (≈ 17 µM); Emax (maximum effect) (serum uric acid (SUA) [3]; final PK/PD model, effect on SUA, RSE not given): 1
2 | Oc1ncnc2[nH]ncc12 [Allopurinol, allopurinol] | substrates of BCRP | 1370 ± 130 ng/mL | 1930 ± 617 ng/mL | 1550 ± 453 ng/mL | 1.5 h | 1 h | 2 h | 149 ± 17 L | 160 ± 22.3 L | 148 ± 40.9 L | patients reaching an acceptable treatment end point (serum uric acid (SUA) [4]): 21%; tolerability [5]: well‐tolerated
